Measured values from PubChem BioAssay.
The source made the active and inactive calls.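 How the source made its calls, unless noted: active means viability at or under a set limit in both replicates, limit being median viability minus 3 SD (cut at about 48% in these data, passing the limit was not always enough); inconclusive means at or under the limit in just one replicate; inactive means at or above the limit in both replicates.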

Tests used:
[1] = reducers of endogenous Her2 protein level, primary screen, SKBR3 breast tumor cells, AlphaScreen, ATP viability (AID 461;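 active means Her2 level under about 52% in both replicate screens, with viability over 70% of control, limit read from the data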;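 on Her2 level: lower value means less Her2 protein in the cells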;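 on viability: percent of carrier control wells set as 100% viability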); settings: 18-24 h, measured here: SKBR3 viability, ATP luminescence, at 10 µM
[2] = molecular target: Receptor tyrosine-protein kinase erbB-2 (Homo sapiens) (UniProt P04626); assay: as above; settings: 18-24 h, at 10 µM, stronger effect = lower value
[3] = SK-BR-3 cell growth inhibitors, pilot screen, 24 h, human (AID 572;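 active means viability at or below 10% of carrier control in both of two separate runs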;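 further: compound exposure lasted between 18 and 24 h rather than exactly 24 h; 100% = carrier-treated control wells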); settings: SK-BR-3 viability, CellTiter-Glo luminescence, at 10 µM, stronger effect = lower value
[4] = HUVEC growth inhibition – cell-based, human, primary screen (AID 575;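 active means viability at or below 30% in both replicate assays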;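 further: 100% = median of untreated cell wells with 0.1% DMSO on each plate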); settings: HUVEC proliferation, CellTiter-Glo luminescence, 72 h; at 10 µM; stronger effect = lower value
In short: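 Material: primary human umbilical vein endothelial cells / Schedule: 72 h exposure, 37 °C, 5% CO2, 30 min RT equilibration / Signal: ATP-based CellTiter-Glo luminescent read / Read-out basis: percent of median DMSO-control luminescence / Control set: 32 DMSO-only cell-control wells (high), 32 MePR drug-control wells (low) per plate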

[5] = growth inhibitors of H69AR lung tumor, primary screen, human, duplicate replicates (AID 580); settings: H69AR lung tumor cells viability, ATP luminescence, 72 h; at 10 µM; stronger effect = lower value;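 further: 100% = mean luminescence of untreated wells and 0% = no signal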
[6] = reversal of MRP1-mediated doxorubicin resistance, pilot screen, H69AR cells, doxorubicin co-treatment (AID 601;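 active means viability loss from added drug above about 55%, and viability with drug at most 40%, in both replicates, limit read from the data, passing the limit was not always enough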); settings: CellTiter-Glo, 72 h, at 10 µM; for differential viability (reversal): stronger effect = higher value
[7] = 384-well plate pilot, post-Golgi transport modulator project, inhibition of yeast transport mutant growth (AID 636; in the data active means inhibition above about 31%); settings: absorbance 615 nm, about 18 h, stronger effect = higher value
[8] = growth suppression of yeast trafficking mutant, preliminary HTS, modulators of trafficking downstream of Golgi apparatus project, 1536-format plate, OD 615 nm (AID 637; in the data active means inhibition above about 30%); settings: yeast transport mutant growth, absorbance 615 nm, 18 h; stronger effect = higher value
[9] = H69AR cells + 2 uM doxorubicin, measured here: viability with 2 uM doxorubicin, stronger effect = lower value
[10] = H69AR cells, compound alone cytotoxicity

Chain of Receptor tyrosine-protein kinase erbB-2 (Homo sapiens) (P04626 whole entry, looked up): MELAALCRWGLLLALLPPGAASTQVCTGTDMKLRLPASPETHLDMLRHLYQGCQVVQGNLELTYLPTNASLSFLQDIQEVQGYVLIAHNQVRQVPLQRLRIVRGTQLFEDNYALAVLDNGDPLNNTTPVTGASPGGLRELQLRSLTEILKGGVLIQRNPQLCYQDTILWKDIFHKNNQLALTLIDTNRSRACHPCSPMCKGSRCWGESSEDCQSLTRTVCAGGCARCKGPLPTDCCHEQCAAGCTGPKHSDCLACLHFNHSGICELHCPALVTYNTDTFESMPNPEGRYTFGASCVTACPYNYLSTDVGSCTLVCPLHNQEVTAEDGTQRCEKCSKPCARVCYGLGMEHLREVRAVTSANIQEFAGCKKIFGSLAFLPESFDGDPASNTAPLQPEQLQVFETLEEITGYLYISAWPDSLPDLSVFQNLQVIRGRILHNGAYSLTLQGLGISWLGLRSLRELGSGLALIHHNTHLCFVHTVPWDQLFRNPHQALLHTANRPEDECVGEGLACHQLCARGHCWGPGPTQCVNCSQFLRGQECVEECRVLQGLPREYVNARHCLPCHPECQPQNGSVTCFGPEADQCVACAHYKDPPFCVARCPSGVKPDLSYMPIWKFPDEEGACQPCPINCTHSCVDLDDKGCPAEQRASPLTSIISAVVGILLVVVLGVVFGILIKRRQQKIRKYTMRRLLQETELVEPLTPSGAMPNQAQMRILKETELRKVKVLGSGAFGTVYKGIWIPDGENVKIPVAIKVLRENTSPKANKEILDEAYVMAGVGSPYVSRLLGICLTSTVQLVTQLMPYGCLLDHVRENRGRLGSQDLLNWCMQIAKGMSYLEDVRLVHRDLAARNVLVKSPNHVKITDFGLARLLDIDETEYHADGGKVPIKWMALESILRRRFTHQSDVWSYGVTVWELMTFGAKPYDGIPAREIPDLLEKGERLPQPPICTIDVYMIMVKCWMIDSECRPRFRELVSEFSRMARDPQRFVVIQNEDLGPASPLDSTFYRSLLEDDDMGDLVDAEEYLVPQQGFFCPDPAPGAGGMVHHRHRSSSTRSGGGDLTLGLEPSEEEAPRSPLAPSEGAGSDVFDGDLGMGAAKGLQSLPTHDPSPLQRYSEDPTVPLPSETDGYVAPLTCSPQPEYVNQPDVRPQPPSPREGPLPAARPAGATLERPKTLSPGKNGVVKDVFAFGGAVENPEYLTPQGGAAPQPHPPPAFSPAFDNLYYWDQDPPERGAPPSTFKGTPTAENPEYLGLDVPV

Compound	viability [1] [%]	Her2 level [2]	viability [3]	viability [4]	viability [5]	differential viability (reversal) ([6]; H69AR cells + 2 uM doxorubicin)	viability [6, 9] [%]	viability [6, 10] [%]	inhibition [7]	inhibition [8]
CC(C)Cn1c(CN2CCCCC2C)nc2c1c(=O)n(C)c(=O)n2C (stereo not given)	88.5	91.5% (inactive)	88.5% (inactive)	109% (inactive)	94.2% (inactive)	16.7% (inactive)	77.6	94.2	-5.73% (inactive)	-3.61% (inactive)
O=S(=O)(NC1CCCC1)c1ccc(S(=O)(=O)N2CCc3ccccc32)cc1	99.5	94.5% (inactive)	99.5% (inactive)	66.1% (inactive)	71.5% (inactive)	1.97% (inactive)	69.6	71.5	-4.94% (inactive)	-12.4% (inactive)
CCOc1ccc(N(C(C)=O)C2C=CS(=O)(=O)C2)cc1 (stereo not given)	91.5	90.5% (inactive)	91.5% (inactive)	95.7% (inactive)	94.9% (inactive)	2.48% (inactive)	92.4	94.9	-1.87% (inactive)	0.33% (inactive)
Cc1ccc2cc(C#N)c(N3CCCC3)nc2c1C	77	70.5% (inactive)	77% (inactive)	91.4% (inactive)	74.8% (inactive)	-3.67% (inactive)	78.5	74.8	-5.27% (inactive)	-2.33% (inactive)
CN1CCN(C(c2cccc(C(F)(F)F)c2)c2nnnn2C(C)(C)C)CC1 (stereo not given)	94.5	86.5% (inactive)	94.5% (inactive)	102% (inactive)	91.5% (inactive)	1.82% (inactive)	89.7	91.5	-4.8% (inactive)	0.82% (inactive)
Cc1ccc(S(=O)(=O)N2CCC(C(=O)N3CCC[C@H]3C(=O)NCc3ccccc3)CC2)cc1	117	103% (inactive)	117% (inactive)	101% (inactive)	90.8% (inactive)	-5.42% (inactive)	96.2	90.8	-4.81% (inactive)	-0.66% (inactive)
CN(C)c1ccc(NC(=O)CSCc2nc3c(nnn3Cc3ccc(F)cc3)c(=O)[nH]2)cc1	89.5	83.5% (inactive)	89.5% (inactive)	110% (inactive)	94% (inactive)	4.32% (inactive)	89.7	94	-6.49% (inactive)	0% (inactive)
Cc1nnc(NC(=O)Nc2cccc(Cl)c2)s1	86	89.5% (inactive)	86% (inactive)	76.8% (inactive)	63% (inactive)	-21% (inactive)	84.1	63	-6.18% (inactive)	-4.03% (inactive)
COc1ccc(N(CC(=O)N2c3ccccc3CC2C)S(=O)(=O)c2c(C)noc2C)cc1 (stereo not given)	88.5	88.5% (inactive)	88.5% (inactive)	70.3% (inactive)	83% (inactive)	-16.9% (inactive)	99.9	83	-4.53% (inactive)	1.97% (inactive)
N#CC1=C(N)SC(N)=C(C#N)C1CCc1ccccc1	79.5	77.5% (inactive)	79.5% (inactive)	44.8% (inactive)	23.3% (active)	-8.65% (inactive)	31.9	23.3	-2.11% (inactive)	-0.36% (inactive)
CC1=C(C(N)=O)C(c2cccnc2)n2nc(SCc3ccccc3Cl)nc2N1 (stereo not given)	79	94.5% (inactive)	79% (inactive)	87.6% (inactive)	98.7% (inactive)	14.7% (inactive)	84	98.7	-9.05% (inactive)	-3.77% (inactive)
O=S(=O)(c1ccc2ccccc2c1)N1CCCCC1	102	82.5% (inactive)	102% (inactive)	78% (inactive)	80.8% (inactive)	5.72% (inactive)	75.1	80.8	-1.95% (inactive)	-8.67% (inactive)
COc1cc(Br)cc(/C=N/c2ncn[nH]2)c1O	134	89% (inactive)	134% (inactive)	35.2% (inactive)	86.6% (inactive)	-17.5% (inactive)	104	86.6	-4.81% (inactive)	-3.44% (inactive)
O=c1cc(CN2CCN(c3ccc(F)cc3)CC2)nc2sccn12	85	118% (inactive)	85% (inactive)	87.9% (inactive)	87.2% (inactive)	-4.83% (inactive)	92.1	87.2	5.45% (inactive)	-14.2% (inactive)
O=C(COc1nnnc2ccccc12)N1CCCc2ccccc21	97	87% (inactive)	97% (inactive)	98.2% (inactive)	98.3% (inactive)	0.405% (inactive)	97.9	98.3	-4.8% (inactive)	6.07% (inactive)
CC1CN(c2nc3ccccn3c(=O)c2/C=C(\C#N)S(=O)(=O)c2ccccc2)CC(C)O1 (stereo not given)	93.5	106% (inactive)	93.5% (inactive)	96.3% (inactive)	90% (inactive)	59% (active)	31	90	-0.53% (inactive)	-14.4% (inactive)
